Data published in ChEMBL document CHEMBL1158343, “Synthesis, antimicrobial and antiviral evaluation of substituted imidazole derivatives” (Eur J Med Chem, 2009).
≈ marks a conversion by molar mass, not a printed value.

What was measured:
Staphylococcus aureus = experiment: Antimicrobial activity against Staphylococcus aureus after 24 hrs by tube dilution method; assay type: functional
Procedure, shortened: (§1)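 Tube dilution in DMSO (stock 100 mg/ml) with serial dilutions; incubation 37 °C for 48 h for C. albicans (other organisms' times truncated in text). MIC read as lowest concentration inhibiting visible growth. Norfloxacin (bacteria) and fluconazole (fungi) as reference drugs.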

Bacillus subtilis = experiment: Antimicrobial activity against Bacillus subtilis after 24 hrs by tube dilution method; assay type: functional; procedure, shortened: as §1
Escherichia coli = experiment: Antimicrobial activity against Escherichia coli after 24 hrs by tube dilution method; assay type: functional; procedure, shortened: as §1
Aspergillus niger = experiment: Antimicrobial activity against Aspergillus niger after 7 days by tube dilution method; assay type: functional; conditions: 168 h; procedure, shortened: as §1
Candida albicans = experiment: Antimicrobial activity against Candida albicans after 48 hrs by tube dilution method; assay type: functional; procedure, shortened: as §1
[1] = Cytotoxicity against human HEL cells assessed as alteration in cell morphology; assay type: cell-based
Procedure, shortened: (§2)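 Uninfected cell cultures tested in parallel with the CPE-reduction antiviral assay; cells grown to confluency, then serial compound dilutions added and incubated at 37 °C (3 days in the parallel antiviral set-up). Read-out is microscopic examination of morphology; value is the minimum cytotoxic concentration, the lowest causing a microscopically detectable alteration of normal cell morphology.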

Human alphaherpesvirus 1 [2] = experiment: Antiviral activity against HSV1 KOS infected in human HEL cells assessed as reduction in virus-induced cytopathogenicity after 3 days; assay type: functional, organism-based; conditions: Human alphaherpesvirus 1, KOS, 72 h
Human alphaherpesvirus 2 = experiment: Antiviral activity against HSV2 G infected in human HEL cells assessed as reduction in virus-induced cytopathogenicity after 3 days; assay type: functional, organism-based; conditions: Human alphaherpesvirus 2, strain G, 72 h
[3] = test system: Vesicular stomatitis virus; experiment: Antiviral activity against VSV infected in human HEL cells assessed as reduction in virus-induced cytopathogenicity after 3 days; assay type: functional, organism-based; conditions: 72 h
Human alphaherpesvirus 1 [4] = experiment: Antiviral activity against thymidine kinase-deficient acyclovir-resistant HSV1 KOS infected in human HEL cells assessed as reduction in virus-induced cytopathogenicity after 3 days; assay type: functional, organism-based; conditions: Human alphaherpesvirus 1, KOS, 72 h
[5] = Cytotoxicity against human HeLa cells assessed as alteration in cell morphology; assay type: cell-based; procedure, shortened: as §2
[6] = test system: Vesicular stomatitis virus; experiment: Antiviral activity against VSV infected in human HeLa cells assessed as reduction in virus-induced cytopathogenicity after 3 days; assay type: functional, organism-based; conditions: 72 h
Coxsackievirus B4 [7] = experiment: Antiviral activity against Coxsackievirus B4 infected in human HeLa cells assessed as reduction in virus-induced cytopathogenicity after 3 days; assay type: functional, organism-based; conditions: Enterovirus B, 72 h
[8] = test system: Respiratory syncytial virus; experiment: Antiviral activity against RSV infected in human HeLa cells assessed as reduction in virus-induced cytopathogenicity after 3 days; assay type: functional, organism-based; conditions: 72 h
[9] = Cytotoxicity against african green monkey Vero cells assessed as alteration in cell morphology; assay type: cell-based; conditions: chlorocebus sabaeus; procedure, shortened: as §2
Human respirovirus 3 = experiment: Antiviral activity against Parainfluenza-3 virus infected in african green monkey Vero cells assessed as reduction in virus-induced cytopathogenicity after 3 days; assay type: functional, organism-based; conditions: Human respirovirus 3, Vero, 72 h
[10] = test system: Mammalian orthoreovirus 1; experiment: Antiviral activity against Reovirus 1 infected in african green monkey Vero cells assessed as reduction in virus-induced cytopathogenicity after 3 days; assay type: functional, organism-based; conditions: Mammalian orthoreovirus 1, Vero, 72 h
Sindbis virus = experiment: Antiviral activity against Sindbis virus infected in african green monkey Vero cells assessed as reduction in virus-induced cytopathogenicity after 3 days; assay type: functional, organism-based; conditions: 72 h
Coxsackievirus B4 [11] = experiment: Antiviral activity against Coxsackievirus B4 infected in african green monkey Vero cells assessed as reduction in virus-induced cytopathogenicity after 3 days; assay type: functional, organism-based; conditions: Enterovirus B, 72 h
Punta Toro virus = experiment: Antiviral activity against Punta Toro virus infected in african green monkey Vero cells assessed as reduction in virus-induced cytopathogenicity after 3 days; assay type: functional, organism-based; conditions: 72 h

| SMILES | MBC (Staphylococcus aureus) [µM] | MIC (Staphylococcus aureus) [µM] | MBC (Bacillus subtilis) [µM] | MIC (Bacillus subtilis) [µM] | MBC (Escherichia coli) [µM] | MIC (Escherichia coli) [µM] | MFC (Aspergillus niger) [µM] | MIC (Aspergillus niger) [µM] | MFC (Candida albicans) [µM] | MIC (Candida albicans) [µM] | MCC [1] [µg/mL] | EC50 (Human alphaherpesvirus 1 [2]) [µg/mL] | EC50 (Human alphaherpesvirus 2) [µg/mL] | EC50 [3] [µg/mL] | EC50 (Human alphaherpesvirus 1 [4]) [µg/mL] | MCC [5] [µg/mL] | EC50 [6] [µg/mL] | EC50 (Coxsackievirus B4 [7]) [µg/mL] | EC50 [8] [µg/mL] | MCC [9] [µg/mL] | other results |
| --- | --- | --- | --- | --- | --- | --- | --- | --- | --- | --- | --- | --- | --- | --- | --- | --- | --- | --- | --- | --- | --- |
| O=C(c1ccc([N+](=O)[O-])cc1)n1ccnc1-c1ccc(Cl)cc1 | 152 (≈ 49.8 µg/mL) | 38 (≈ 12.5 µg/mL) | 305 (≈ 100 µg/mL) | 19 (≈ 6.23 µg/mL) | 305 (≈ 100 µg/mL) | 38 (≈ 12.5 µg/mL) | 76 (≈ 24.9 µg/mL) | 4 (≈ 1.31 µg/mL) | 152 (≈ 49.8 µg/mL) | 19 (≈ 6.23 µg/mL) | > 100 | > 100 | > 100 | > 100 | > 100 | > 100 | > 100 | 45 (≈ 137 µM) | > 100 | > 100 | EC50 (Human respirovirus 3): > 100 µg/mL; EC50 [10]: > 100 µg/mL; EC50 (Sindbis virus): > 100 µg/mL; EC50 (Coxsackievirus B4 [11]): > 100 µg/mL; EC50 (Punta Toro virus): > 100 µg/mL |
| O=C(c1ccc([N+](=O)[O-])cc1)n1ccnc1-c1cccc([N+](=O)[O-])c1 | 147 (≈ 49.7 µg/mL) | 18 (≈ 6.09 µg/mL) | 295 (≈ 99.8 µg/mL) | 36 (≈ 12.2 µg/mL) | 36 (≈ 12.2 µg/mL) | 9 (≈ 3.04 µg/mL) | 73 (≈ 24.7 µg/mL) | 9 (≈ 3.04 µg/mL) | 295 (≈ 99.8 µg/mL) | 18 (≈ 6.09 µg/mL) | > 100 | > 100 | > 100 | > 100 | > 100 | > 100 | > 100 | > 100 | > 100 | > 100 | EC50 (Human respirovirus 3): > 100 µg/mL; EC50 [10]: > 100 µg/mL; EC50 (Sindbis virus): > 100 µg/mL; EC50 (Coxsackievirus B4 [11]): > 100 µg/mL; EC50 (Punta Toro virus): 100 µg/mL (≈ 296 µM) |
| O=C(c1ccc([N+](=O)[O-])cc1)n1ccnc1-c1ccccc1Cl | 19 (≈ 6.23 µg/mL) | 2 (≈ 0.655 µg/mL) | 19 (≈ 6.23 µg/mL) | 2 (≈ 0.655 µg/mL) | 19 (≈ 6.23 µg/mL) | 2 (≈ 0.655 µg/mL) | 76 (≈ 24.9 µg/mL) | 9 (≈ 2.95 µg/mL) | 152 (≈ 49.8 µg/mL) | 38 (≈ 12.5 µg/mL) | > 100 | > 100 | > 100 | > 100 | > 100 | > 100 | > 100 | > 100 | > 100 | > 100 | EC50 (Human respirovirus 3): > 100 µg/mL; EC50 [10]: > 100 µg/mL; EC50 (Sindbis virus): > 100 µg/mL; EC50 (Coxsackievirus B4 [11]): > 100 µg/mL; EC50 (Punta Toro virus): > 100 µg/mL |
| O=C(c1ccc([N+](=O)[O-])cc1)n1ccnc1-c1ccc([N+](=O)[O-])cc1 | 295 (≈ 99.8 µg/mL) | 73 (≈ 24.7 µg/mL) | 295 (≈ 99.8 µg/mL) | 36 (≈ 12.2 µg/mL) | 295 (≈ 99.8 µg/mL) | 73 (≈ 24.7 µg/mL) | 147 (≈ 49.7 µg/mL) | 18 (≈ 6.09 µg/mL) | 147 (≈ 49.7 µg/mL) | 18 (≈ 6.09 µg/mL) | > 100 | 59 (≈ 174 µM) | 50 (≈ 148 µM) | > 100 | 45 (≈ 133 µM) | 100 | > 20 | > 20 | > 20 | > 100 | EC50 (Human respirovirus 3): > 100 µg/mL; EC50 [10]: > 100 µg/mL; EC50 (Sindbis virus): > 100 µg/mL; EC50 (Coxsackievirus B4 [11]): > 100 µg/mL; EC50 (Punta Toro virus): > 100 µg/mL |
| O=C(c1ccccc1Br)n1ccnc1-c1ccccc1Cl | 268 (≈ 96.9 µg/mL) | 69 (≈ 25 µg/mL) | 268 (≈ 96.9 µg/mL) | 69 (≈ 25 µg/mL) | 268 (≈ 96.9 µg/mL) | 69 (≈ 25 µg/mL) | 138 (≈ 49.9 µg/mL) | 8 (≈ 2.89 µg/mL) | 138 (≈ 49.9 µg/mL) | 17 (≈ 6.15 µg/mL) | > 100 | > 100 | > 100 | > 100 | > 100 | > 100 | > 100 | > 100 | > 100 | > 100 | EC50 (Human respirovirus 3): > 100 µg/mL; EC50 [10]: > 100 µg/mL; EC50 (Sindbis virus): > 100 µg/mL; EC50 (Coxsackievirus B4 [11]): > 100 µg/mL; EC50 (Punta Toro virus): > 100 µg/mL |
| O=C(O)c1ccccc1-c1nccn1C(=O)c1ccc([N+](=O)[O-])cc1 | 18 (≈ 6.07 µg/mL) | 2 (≈ 0.675 µg/mL) | 18 (≈ 6.07 µg/mL) | 2 (≈ 0.675 µg/mL) | 18 (≈ 6.07 µg/mL) | 2 (≈ 0.675 µg/mL) | 148 (≈ 49.9 µg/mL) | 9 (≈ 3.04 µg/mL) | 256 (≈ 86.3 µg/mL) | 18 (≈ 6.07 µg/mL) | > 100 | > 100 | > 100 | > 100 | > 100 | > 100 | > 100 | > 100 | > 100 | > 100 | EC50 (Human respirovirus 3): > 100 µg/mL; EC50 [10]: > 100 µg/mL; EC50 (Sindbis virus): > 100 µg/mL; EC50 (Coxsackievirus B4 [11]): > 100 µg/mL; EC50 (Punta Toro virus): > 100 µg/mL |
| O=C(c1ccccc1Br)n1ccnc1-c1cccc([N+](=O)[O-])c1 | 33 (≈ 12.3 µg/mL) | 4 (≈ 1.49 µg/mL) | 268 (≈ 99.7 µg/mL) | 33 (≈ 12.3 µg/mL) | 16 (≈ 5.95 µg/mL) | 2 (≈ 0.744 µg/mL) | 67 (≈ 24.9 µg/mL) | 16 (≈ 5.95 µg/mL) | 268 (≈ 99.7 µg/mL) | 16 (≈ 5.95 µg/mL) | > 100 | > 100 | > 100 | > 100 | > 100 | > 100 | > 100 | > 100 | > 100 | > 100 | EC50 (Human respirovirus 3): > 100 µg/mL; EC50 [10]: > 100 µg/mL; EC50 (Sindbis virus): > 100 µg/mL; EC50 (Coxsackievirus B4 [11]): > 100 µg/mL; EC50 (Punta Toro virus): > 100 µg/mL |
| COc1ccc(-c2nccn2C(=O)c2ccc([N+](=O)[O-])cc2)cc1 | 18 (≈ 5.82 µg/mL) | 2 (≈ 0.647 µg/mL) | 18 (≈ 5.82 µg/mL) | 2 (≈ 0.647 µg/mL) | 147 (≈ 47.5 µg/mL) | 18 (≈ 5.82 µg/mL) | 147 (≈ 47.5 µg/mL) | 9 (≈ 2.91 µg/mL) | 147 (≈ 47.5 µg/mL) | 18 (≈ 5.82 µg/mL) | > 100 | > 100 | > 100 | > 100 | > 100 | > 100 | > 100 | > 100 | > 100 | > 100 | EC50 (Human respirovirus 3): > 100 µg/mL; EC50 [10]: > 100 µg/mL; EC50 (Sindbis virus): > 100 µg/mL; EC50 (Coxsackievirus B4 [11]): > 100 µg/mL; EC50 (Punta Toro virus): > 100 µg/mL |
